Assay results taken from ChEMBL document CHEMBL1155415, “Synthesis, characterization, and in vitro antimicrobial activities of 5-alkenyl/hydroxyalkenyl-2-phenylamine-1,3,4-oxadiazoles and thiadiazoles” (2010).
≈ marks a conversion by molar mass, not a printed value.

How the values were obtained:
Format in all cases: functional
Klebsiella pneumoniae [1] = assay: Antibacterial activity against Klebsiella pneumoniae after 24 hrs by disc diffusion method
In short: (§1)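 Agar disc diffusion. A standard inoculum of […] c.f.u./ml (0.5 McFarland) was spread evenly on agar. 6 mm Whatman no. 1 paper discs, dry-heat sterilized (140 °C, 1 h), were soaked in test compound and placed on nutrient agar. Plates were inverted and incubated 24 h at 37 °C. Read-out: diameter of the inhibition zone.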

Staphylococcus aureus [2] = assay: Antibacterial activity against Staphylococcus aureus ATCC 25923 after 18 to 24 hrs
[3] = test system: Trichophyton mentagrophytes; assay: Antifungal activity against Trichophyton mentagrophytes after 48 hrs by disk diffusion method
In short: (§2)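 Agar well diffusion with compounds in DMSO. The dish was lawned with a saline spore suspension, excess decanted, and dried 1 h at 37 °C. Wells were punched. Read-out: inhibition zone in mm. Griseofulvin served as standard and DMSO as negative control.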

Candida albicans [4] = assay: Antifungal activity against Candida albicans after 48 hrs by disk diffusion method; in short: as §2
Streptococcus pyogenes [5] = assay: Antibacterial activity against Streptococcus pyogenes after 24 hrs by disc diffusion method; in short: as §1
Klebsiella pneumoniae [6] = assay: Antibacterial activity against Klebsiella pneumoniae after 24 hrs by two fold dilution technique
In short: (§3)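 Broth dilution MIC. Nutrient broth held log two-fold serial dilutions of compound and was inoculated with about 5 × 10⁵ c.f.u./ml of actively dividing bacteria. Incubation was 24 h at 37 °C, with growth checked visually and spectrophotometrically. MIC is the lowest concentration arresting growth.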

Candida albicans [7] = assay: Ratio of MFC to MIC for Candida albicans
In short: (§4)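 MFC: 0.1 ml from each MIC tube was spread on agar and colonies were counted after 48 h at 35 °C. MFC is the lowest concentration killing 99.9% of the inoculum. The MFC/MIC ratio was then calculated to classify activity as fungistatic or fungicidal.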

Candida albicans [8] = assay: Antifungal activity against Candida albicans after 48 hrs by two fold dilution technique
In short: (§5)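 Broth MIC. Broth with log two-fold serial dilutions of compound was inoculated with about 1.6 × 10⁴–6 × 10⁴ c.f.u./ml of fungus and incubated 48 h at 35 °C. MIC is the lowest concentration arresting fungal growth.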

Staphylococcus aureus [9] = assay: Antibacterial activity against Staphylococcus aureus ATCC 25923 after 24 hrs by two fold dilution technique; details: ATCC 25923, 24 h; in short: as §3
Klebsiella pneumoniae [10] = assay: Antibacterial activity against Klebsiella pneumoniae after 18 to 24 hrs
Aspergillus fumigatus [11] = assay: Antifungal activity against Aspergillus fumigatus after 48 hrs by two fold dilution technique; in short: as §5
Streptococcus pyogenes [12] = assay: Antibacterial activity against Streptococcus pyogenes after 18 to 24 hrs
Talaromyces marneffei [13] = assay: Ratio of MFC to MIC for Penicillium marneffei; in short: as §4
Pseudomonas aeruginosa [14] = assay: Antibacterial activity against Pseudomonas aeruginosa ATCC 27853 after 24 hrs by disc diffusion method; in short: as §1
[15] = test system: Trichophyton mentagrophytes; assay: Antifungal activity against Trichophyton mentagrophytes after 48 hrs by two fold dilution technique; in short: as §5
Escherichia coli [16] = assay: Antibacterial activity against Escherichia coli ATCC 25922 after 18 to 24 hrs
Escherichia coli [17] = assay: Antibacterial activity against Escherichia coli ATCC 25922 after 24 hrs by two fold dilution technique; details: ATCC 25922, 24 h; in short: as §3
Staphylococcus aureus [18] = assay: Antibacterial activity against Staphylococcus aureus ATCC 25923 after 24 hrs by disc diffusion method; in short: as §1
Streptococcus pyogenes [19] = assay: Antibacterial activity against Streptococcus pyogenes after 24 hrs by two fold dilution technique; in short: as §3
Escherichia coli [20] = assay: Antibacterial activity against Escherichia coli ATCC 25922 after 24 hrs by disc diffusion method; in short: as §1
Talaromyces marneffei [21] = assay: Antifungal activity against Penicillium marneffei after 48 hrs by two fold dilution technique; in short: as §5
Aspergillus fumigatus [22] = assay: Antifungal activity against Aspergillus fumigatus after 48 hrs by disk diffusion method; in short: as §2
Talaromyces marneffei [23] = assay: Antifungal activity against Penicillium marneffei after 48 hrs by disk diffusion method; in short: as §2
Aspergillus fumigatus [24] = assay: Ratio of MFC to MIC for Aspergillus fumigatus; in short: as §4
Pseudomonas aeruginosa [25] = assay: Antibacterial activity against Pseudomonas aeruginosa ATCC 27853 after 18 to 24 hrs
Pseudomonas aeruginosa [26] = assay: Antibacterial activity against Pseudomonas aeruginosa ATCC 27853 after 24 hrs by two fold dilution technique; details: ATCC 27853, 24 h; in short: as §3
[27] = test system: Trichophyton mentagrophytes; assay: Ratio of MFC to MIC for Trichophyton mentagrophytes; in short: as §4

MIC (Klebsiella pneumoniae [6]) [µg/mL] | MIC (Candida albicans [8]) [µg/mL] | MIC (Staphylococcus aureus [9]) [µg/mL] | MIC (Aspergillus fumigatus [11]) [µg/mL] | MIC [15] [µg/mL] | MIC (Talaromyces marneffei [21]) [µg/mL] | SMILES | diameter of the inhibition zone (DIZ) (Klebsiella pneumoniae [1]) [mm] | MBC (Staphylococcus aureus [2]) [µg/mL] | diameter of the inhibition zone (DIZ) [3] [mm] | diameter of the inhibition zone (DIZ) (Candida albicans [4]) [mm] | diameter of the inhibition zone (DIZ) (Streptococcus pyogenes [5]) [mm] | Ratio (Candida albicans [7]) | MFC (Candida albicans [8]) [µg/mL] | MFC (Aspergillus fumigatus [11]) [µg/mL] | Ratio (Talaromyces marneffei [13]) | MFC [15] [µg/mL] | MFC (Talaromyces marneffei [21]) [µg/mL] | diameter of the inhibition zone (DIZ) (Aspergillus fumigatus [22]) [mm] | diameter of the inhibition zone (DIZ) (Talaromyces marneffei [23]) [mm] | Ratio (Aspergillus fumigatus [24]) | further results
6.25 (≈ 14.5 µM) | 12.5 (≈ 29.1 µM) | 6.25 (≈ 14.5 µM) | 12.5 (≈ 29.1 µM) | 12.5 (≈ 29.1 µM) | 25 (≈ 58.2 µM) | CCCCCCC(O)C/C=C\CCCCCCCc1nnc(Nc2ccccc2)s1 (stereo not drawn) | 22.7 | 12.5 (≈ 29.1 µM) | 18.9 | 25.1 | 22.9 | 2 | 25 (≈ 58.2 µM) | 50 (≈ 116 µM) | 2 | 25 (≈ 58.2 µM) | 50 (≈ 116 µM) | 22.4 | 15.1 | 4 | MBC (Klebsiella pneumoniae [10]): 6.25 µg/mL (≈ 14.5 µM); MBC (Streptococcus pyogenes [12]): 12.5 µg/mL (≈ 29.1 µM); diameter of the inhibition zone (DIZ) (Pseudomonas aeruginosa [14]): 29.2 mm; MBC (Escherichia coli [16]): 12.5 µg/mL (≈ 29.1 µM); MIC (Escherichia coli [17]): 6.5 µg/mL (≈ 15.1 µM); diameter of the inhibition zone (DIZ) (Staphylococcus aureus [18]): 21.6 mm; MIC (Streptococcus pyogenes [19]): 6.25 µg/mL (≈ 14.5 µM); diameter of the inhibition zone (DIZ) (Escherichia coli [20]): 25.5 mm; MBC (Pseudomonas aeruginosa [25]): 12.5 µg/mL (≈ 29.1 µM); MIC (Pseudomonas aeruginosa [26]): 6.25 µg/mL (≈ 14.5 µM)
12.5 (≈ 31.4 µM) | 6.25 (≈ 15.7 µM) | 12.5 (≈ 31.4 µM) | 6.25 (≈ 15.7 µM) | 12.5 (≈ 31.4 µM) | 6.25 (≈ 15.7 µM) | CCCCCCCC/C=C\CCCCCCCc1nnc(Nc2ccccc2)o1 | 14.9 | 50 (≈ 126 µM) | 20.2 | 26.1 | 15.6 | 4 | 25 (≈ 62.9 µM) | 12.5 (≈ 31.4 µM) | 4 | 25 (≈ 62.9 µM) | 25 (≈ 62.9 µM) | 23.1 | 15.9 | 2 | MBC (Klebsiella pneumoniae [10]): 50 µg/mL (≈ 126 µM); MBC (Streptococcus pyogenes [12]): 25 µg/mL (≈ 62.9 µM); Ratio [27]: 2; diameter of the inhibition zone (DIZ) (Pseudomonas aeruginosa [14]): 19.3 mm; MBC (Escherichia coli [16]): 50 µg/mL (≈ 126 µM); MIC (Escherichia coli [17]): 12.5 µg/mL (≈ 31.4 µM); diameter of the inhibition zone (DIZ) (Staphylococcus aureus [18]): 15.3 mm; MIC (Streptococcus pyogenes [19]): 25 µg/mL (≈ 62.9 µM); diameter of the inhibition zone (DIZ) (Escherichia coli [20]): 17.5 mm; MBC (Pseudomonas aeruginosa [25]): 50 µg/mL (≈ 126 µM); MIC (Pseudomonas aeruginosa [26]): 12.5 µg/mL (≈ 31.4 µM)
12.5 (≈ 41.7 µM) | 25 (≈ 83.5 µM) | 6.25 (≈ 20.9 µM) | 25 (≈ 83.5 µM) | 12.5 (≈ 41.7 µM) | 12.5 (≈ 41.7 µM) | C=CCCCCCCCCc1nnc(Nc2ccccc2)o1 | 16.8 | 25 (≈ 83.5 µM) | 16.9 | 24.2 | 18 | 2 | 50 (≈ 167 µM) | 100 (≈ 334 µM) | 2 | 50 (≈ 167 µM) | 25 (≈ 83.5 µM) | 20.8 | 15.2 | 4 | MBC (Klebsiella pneumoniae [10]): 25 µg/mL (≈ 83.5 µM); MBC (Streptococcus pyogenes [12]): 50 µg/mL (≈ 167 µM); Ratio [27]: 4; diameter of the inhibition zone (DIZ) (Pseudomonas aeruginosa [14]): 17.3 mm; MBC (Escherichia coli [16]): 50 µg/mL (≈ 167 µM); MIC (Escherichia coli [17]): 12.5 µg/mL (≈ 41.7 µM); diameter of the inhibition zone (DIZ) (Staphylococcus aureus [18]): 17.7 mm; MIC (Streptococcus pyogenes [19]): 12.5 µg/mL (≈ 41.7 µM); diameter of the inhibition zone (DIZ) (Escherichia coli [20]): 19.8 mm; MBC (Pseudomonas aeruginosa [25]): 50 µg/mL (≈ 167 µM); MIC (Pseudomonas aeruginosa [26]): 12.5 µg/mL (≈ 41.7 µM)
– | 6.25 (≈ 17.7 µM) | – | 6.25 (≈ 17.7 µM) | 6.25 (≈ 17.7 µM) | 6.25 (≈ 17.7 µM) | COC1=CC(=O)C[C@@H](C)[C@]12Oc1c(Cl)c(OC)cc(OC)c1C2=O [GRISEOFULVIN] | – | – | 24 | 30 | – | 2 | 12.5 (≈ 35.4 µM) | 12.5 (≈ 35.4 µM) | 2 | 12.5 (≈ 35.4 µM) | 12.5 (≈ 35.4 µM) | 27 | 20 | 2 | Ratio [27]: 2
